# Experimental data published in ChEMBL document CHEMBL1133719, “Synthesis and preliminary biological evaluations of CC-1065 analogues: effects of different linkers and terminal amides on biological activity” (J Med Chem, 2000).
# “And” between values parts separate entries of the source, which are not always exact repeats. Equal values may be shown once.
# Key:
# Mus musculus [1] = organism: Mus musculus; test: Antitumor activity in mice bearing B16BL6 melanoma; survivors for 90 days was reported
# BT-549 = test: Cytotoxicity against NCI tumor panel, BT-549 breast cancer cell line; type: functional, cell-based; conditions: Homo sapiens
# In short: (§1)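 NCI cell-line panel screen run by the National Cancer Institute; sulforhodamine B (SRB) readout after 48-h drug incubation.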
# HT-29 = test: Cytotoxicity against NCI tumor panel, HT-29 colon cancer cell line; type: functional, cell-based; conditions: Homo sapiens
# In short: (§2)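 Performed by NCI with the sulforhodamine B (SRB) method on its human tumour cell panel, using a 48-h drug incubation.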
# U-251 = test: Cytotoxicity against NCI tumor panel, U251 CNS cancer cell line; type: functional, cell-based; conditions: Homo sapiens
# In short: as §2
# NCI-H23 = test: Cytotoxicity against NCI tumor panel, NCI-H 23 non small-cell lung cancer cell line; type: functional, cell-based; conditions: Homo sapiens
# In short: as §2
# KM12 = test: Cytotoxicity against NCI tumor panel, KM12 colon cancer cell line; type: functional, cell-based; conditions: Homo sapiens
# In short: as §2
# LOX IMVI = test: Cytotoxicity against NCI tumor panel, […] melanoma cancer cell line; type: functional, cell-based; conditions: Homo sapiens
# In short: as §2
# A498 = test: Cytotoxicity against NCI tumor panel, A-498 renal cancer cell line; type: functional, cell-based; conditions: Homo sapiens
# In short: as §1
# HOP-92 = test: Cytotoxicity against NCI tumor panel, HOP-92 non small-cell lung cancer cell line; type: functional, cell-based; conditions: Homo sapiens
# In short: as §1
# Mus musculus [2] = test: Antitumor activity in mice bearing L1210 Leukemia at a dose of 30 ug/kg; survivors for 60 days was reported; type: functional
# In short: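 Female CDF1 mice, 10 per group, got 100 L1210 cells ip on day 0. Drug in DMSO was diluted with 30% DMSO in 0.5% glucose and dosed ip on days 1, 5 and 9. Long-term (60-day) survivors are given as percent of the group.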
# Mus musculus [3] = test: Antitumor activity was tested in mice and percent increase of life span at a dose of 100 ug/kg was reported; type: functional
# In short: (§3)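 B16BL6 cells were cultured as monolayers, and 10⁶ cells were injected ip on day 0 into female BDF1 mice (4-6 weeks, 8 per group). Drug in dimethylacetamide was diluted in DMA/Cremophor/water (1:5:44) and 0.1 mL given ip on days 1, 5 and 9. %ILS came from median survival of dying animals; 90-day survivors were counted; mean weight change covered days 1-10.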
# Mus musculus [4] = organism: Mus musculus; test: Hematological effects in female CDF1 mice at the dose of 50 ug, in red blood cells; type: functional
# In short: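 Non-tumor-bearing female CDF1 mice, 10 per group. Drugs were dissolved in DMSO, diluted in 30% DMSO/0.5% glucose, and given as a single ip dose on day 1 (doses per kg). Blood was sampled on day 27 for WBC, platelet, RBC and MCHC counts. Values are medians of 10 mice.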
# SK-MEL-2 = test: Cytotoxicity against NCI tumor panel,SK-MEL2 melanoma cancer cell line; type: functional, cell-based; conditions: Homo sapiens
# In short: as §2
# Mus musculus [5] = test: Antitumor activity was tested in mice and percent increase of life span at a dose of 25 ug/kg was reported; type: functional
# Hs-578T = test: Cytotoxicity against NCI tumor panel, HS 578T breast cancer cell line; type: functional, cell-based; conditions: Homo sapiens
# In short: as §2
# Mus musculus [6] = test: Antitumor activity in BDF1 male mice bearing L1210 Leukemia at a dose of 70 ug/kg; type: functional
# In short: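 Male BDF1 mice, 4-6 weeks old, 6 per group, were given 10⁵ L1210 cells ip on day 0. Drug in DMF was diluted in 30% DMSO/0.5% glucose and given ip on days 1, 5 and 9. %ILS = (T/C − 1) × 100 on median survival of dying animals only; 30-day survivors noted separately. Group weight change was taken from day 0 to the lowest-weight day.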
# MDA-MB-435 = test: Cytotoxicity against NCI tumor panel, MDA-MB-435 breast cancer cell line; type: functional, cell-based; conditions: Homo sapiens
# In short: as §2
# MDA-N = test: Cytotoxicity against NCI tumor panel, MDA-N breast cancer cell line; type: functional, cell-based; conditions: Homo sapiens
# In short: as §2
# SF-268 = test: Cytotoxicity against NCI tumor panel, SF-268 CNS cancer cell line; type: functional, cell-based; conditions: Homo sapiens
# In short: as §2
# HOP-62 = test: Cytotoxicity against NCI tumor panel, HOP-62 non small-cell lung cancer cell line; type: functional, cell-based; conditions: Homo sapiens
# In short: as §1
# M14 = test: Cytotoxicity against NCI tumor panel, M14 melanoma cancer cell line; type: functional, cell-based; conditions: Homo sapiens
# In short: as §2
# T47D = test: cytotoxicity against NCI tumor panel, T-47D breast cancer cell line; type: functional, cell-based; conditions: Homo sapiens
# In short: as §2
# Mus musculus [7] = test: Antitumor activity in mice bearing B16BL6 melanoma at a dose of 50 ug/kg; survivors for 90 days was reported; type: functional
# In short: as §3
# SNB-19 = test: Cytotoxicity against NCI tumor panel, SNB-19 CNS cancer cell line; type: functional, cell-based; conditions: Homo sapiens
# In short: as §2
# SK-MEL-28 = test: Cytotoxicity against NCI tumor panel, SK-MEL28 melanoma cancer cell line; type: functional, cell-based; conditions: Homo sapiens
# In short: as §2
# SR = test: Cytotoxicity against NCI tumor panel, SR leukemia cell line; type: functional, cell-based; conditions: Homo sapiens
# In short: as §2
# HL-60 = test: Cytotoxicity against NCI tumor panel, HL-60(TB) leukemia cell line; type: functional, cell-based; conditions: Homo sapiens
# In short: as §1
# HCT-116 = test: Cytotoxicity against NCI tumor panel, HCT116 colon cancer cell line; type: functional, cell-based; conditions: Homo sapiens
# In short: as §1
# PC-3 = test: Cytotoxicity against NCI tumor panel, PC-3 prostate cancer cell line; type: functional, cell-based; conditions: Homo sapiens
# In short: as §2
compound,measurement,setting,value
CC(=O)Nc1ccc2[nH]c(C(=O)Nc3ccc4[nH]c(C(=O)N5CC(CCl)c6c5cc(O)c5ccccc65)cc4c3)cc2c1 (centres undefined),No. of survivors,Mus musculus [1],0
same,IC50,BT-549,3.29 nM
same,IC50,HT-29,1.34 nM
same,IC50,U-251,0.719 nM
same,IC50,NCI-H23,1.36 nM
same,IC50,KM12,1.78 nM
same,IC50,LOX IMVI,0.577 nM
same,IC50,A498,3.95 nM
same,IC50,HOP-92,2.11 nM
same,% survivors,Mus musculus [2],40%
same,ILS at 0.1 mg/kg,Mus musculus [3],91%
same,RBC,Mus musculus [4],8.72 10e6 ul-1
same,IC50,SK-MEL-2,2.11 nM
same,ILS,Mus musculus [5],67% and 107%
same,IC50,Hs-578T,1.63 nM
same,No. of survivors,Mus musculus [6],1
same,IC50,MDA-MB-435,1.86 nM
same,IC50,MDA-N,2.22 nM
same,IC50,SF-268,0.212 nM
same,IC50,HOP-62,1.25 nM
same,IC50,M14,1.48 nM
same,IC50,T47D,1.68 nM
same,No. of survivors,Mus musculus [7],0
same,IC50,SNB-19,2.59 nM
same,IC50,SK-MEL-28,2.21 nM
same,IC50,SR,0.562 nM
same,IC50,HL-60,1.4 nM
same,IC50,HCT-116,0.495 nM
same,IC50,PC-3,2.03 nM
